RGS4 block = inhibitors of human RGS4 | HEK293 M3R/RGS4 inducible, Fluo-4 calcium flux; hits give high values; triggered by carbachol at its EC20 | actives 0.45% (n = 310,000) | P49798 | B-score at 10 µM;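 active = B-score, a plate-corrected calcium signal, over three deviations above library mean, with baseline fluorescence within five deviations of library mean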;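 also: RGS4 expression induced by doxycycline in cells with stable M3 receptor; B-score is computed from the integrated fluorescence ratio over baseline after carbachol; higher B-score means a larger calcium signal and so more RGS4 inhibition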
Target sequence (P49798 whole entry, looked up): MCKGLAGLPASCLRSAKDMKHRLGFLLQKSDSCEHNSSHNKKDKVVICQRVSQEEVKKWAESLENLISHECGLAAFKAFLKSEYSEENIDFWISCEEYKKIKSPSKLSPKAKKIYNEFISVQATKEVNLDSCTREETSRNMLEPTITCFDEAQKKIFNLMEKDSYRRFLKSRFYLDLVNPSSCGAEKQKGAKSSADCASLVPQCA
MrgX1 allo act = human MrgX1 positive allosteric modulation, primary screen; MrgX1-HEK293, Fluo-4 calcium flux, FDSS; hits give high values; B-score at 10 µM; actives 0.63% (n = 310,000); Q96LB2;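 active = plate-corrected calcium response at least 3 library SD above typical, normal starting fluorescence, not activating the receptor alone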;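 also: compound read alongside a low EC10 to EC30 dose of BAM8-22 agonist; peak minus trough fluorescence over baseline measured at the second addition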
Target sequence (Q96LB2 whole entry, looked up): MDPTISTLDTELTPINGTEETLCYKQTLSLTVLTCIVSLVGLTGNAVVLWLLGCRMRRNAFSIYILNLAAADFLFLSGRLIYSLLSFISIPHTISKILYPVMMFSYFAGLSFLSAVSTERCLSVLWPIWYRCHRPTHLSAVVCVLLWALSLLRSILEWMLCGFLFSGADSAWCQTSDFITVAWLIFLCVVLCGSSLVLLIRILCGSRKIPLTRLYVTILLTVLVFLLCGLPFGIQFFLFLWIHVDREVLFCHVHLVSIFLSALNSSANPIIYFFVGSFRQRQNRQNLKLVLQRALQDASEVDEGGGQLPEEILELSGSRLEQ
MrgX1 agonist = human MrgX1 receptor agonism, primary screen; MrgX1-HEK293 cells, Fluo-4 calcium fluorescence, agonist mode; hits give high values; actives 0.44% (n = 310,000); Q96LB2; AID 588627; B-score at 10 µM;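 active = calcium response B-score plate-corrected fluorescence ratio at least 3 library SD, with starting fluorescence B-score inside 5 SD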
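times = overnight plating, then 30 min 37 °C plus 30 min room-temperature dye loading | assay system = stable human MrgX1 HEK293 cell line | input = fifteen thousand cells per well | signal = kinetic calcium dye fluorescence, Fluo-4 NW | dosing = compound delivered in addition one of three | read-out = B-scored fluorescence response ratio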
RGS4 pot = RGS4 potentiation or activation. HEK293 M3R/inducible RGS4, carbachol calcium flux Fluo4; hits give low values. B-score at 10 µM. actives 0.92% (n = 310,000). AID 463111;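 active = B-score of the integrated calcium signal more than 4 SD below the library mean, with starting fluorescence not abnormally high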;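 also: negative B-score means reduced calcium response which marks RGS4 activation or potentiation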
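Assay system: Inducible-RGS4 HEK293 cells carrying M3 receptor | Schedule: Compound preincubation 20 min at room temperature before agonist | Signal: Kinetic calcium fluorescence imaging with Fluo4-AM dye, 2 µM | Read-out basis: B score from integrated fluorescence ratio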
MrgX1 antagonist = blocks BAM8-22 activation of human MrgX1 receptor | B-score at 10 µM | Q96LB2 | MRGX1-HEK293 calcium flux, Fluo-4, BAM8-22 antagonism; hits give low values | actives 1.3% (n = 310,000);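 active = calcium-response B-score plate-corrected more than 3 library SD below zero, starting fluorescence within 5 deviations, no agonist response on first addition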;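 also: peak minus trough fluorescence over baseline after final BAM8-22 challenge near maximal dose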
RGS4 block valid = validation of RGS4 inhibitors; AID 492999; shares compounds with RGS4 block; calcium response, % at 10 µM; actives 65% (n = 1,700); HEK293 M3R/RGS4, carbachol calcium Fluo-4 fluorescence; carbachol added at its EC20; 0 = buffer wells, 100 = carbachol control;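 active = duplicate-averaged calcium response above the buffer-only control mean plus 5 SD of those controls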;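 also: integrated fluorescence ratio F max minus min over baseline F0; higher response in RGS4-induced cells means RGS4 inhibition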
RGS4 uninduced = checks RGS4 inhibitor effects in non-induced HEK293 M3R cells | actives 20% (n = 1,900) | carbachol calcium Fluo-4; submaximal (EC20) carbachol stimulus; buffer wells 0%, carbachol control wells 100% | shares compounds with RGS4 block | activity (percent), % at 10 µM; call rule not given here;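 also: RGS4 induction absent so cells express M3R without RGS4; higher means more calcium signal and flags a non-specific hit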
M3R basal Ca ctr = second RGS4 inhibitor counter-screen in uninduced cells lacking carbachol; shares compounds with RGS4 block; HEK293 M3R/RGS4 non-induced, Fluo-4 calcium, no carbachol; normalised: buffer wells 0%, carbachol wells 100%; calcium response (agonist-mode artifact), % at 10 µM; actives 22% (n = 1,900);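 active = duplicate-averaged calcium rise in uninduced cells above buffer wells' mean plus 5 SD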
* marks the source's active call; other numbers are inactive results. Hits are enriched below; roughly 3.5% of the tested compounds scored in any of these assays.

What do the screens show for `COc1ccc(CCC(=O)NCCCNC(=O)CCc2ccc(OC)cc2)cc1`?
RGS4 block: inactive; MrgX1 allo act: inactive; MrgX1 agonist: inactive; RGS4 pot: inactive; MrgX1 antagonist: inactive

What do the screens show for `COc1ccc(Nc2cc(C)nc(N)n2)cc1`?
RGS4 block: inactive; MrgX1 allo act: inactive; MrgX1 agonist: inactive; RGS4 pot: inactive; MrgX1 antagonist: inactive

What do the screens show for `CN(C)C(=O)c1cn(-c2ccccc2)nc1-c1cc2ccccc2oc1=O`?
RGS4 block: inactive; MrgX1 allo act: inactive; MrgX1 agonist: inactive; RGS4 pot: inactive; MrgX1 antagonist: inactive

How did CCc1ccc(NC(=O)c2nc(S(=O)(=O)Cc3ccccc3)ncc2Cl)cc1 do in these assays?
RGS4 block: inactive; MrgX1 allo act: inactive; MrgX1 agonist: inactive; RGS4 pot: inactive; MrgX1 antagonist: inactive

How did COc1ccc2oc(C(=O)OCC(=O)Nc3ccccc3)c(C)c2c1 do in these assays?
RGS4 block: inactive; MrgX1 allo act: inactive; MrgX1 agonist: inactive; RGS4 pot: inactive; MrgX1 antagonist: inactive

How did CC1(C)CC(=O)C(C(C#Cc2ccccc2)C2=C(O)CC(C)(C)CC2=O)=C(O)C1 do in these assays?
RGS4 block: 8*; MrgX1 allo act: inactive; MrgX1 agonist: inactive; RGS4 pot: inactive; MrgX1 antagonist: inactive; RGS4 block valid: 44.5%*; RGS4 uninduced: inactive; M3R basal Ca ctr: 22.0%*

Results for Cc1ccc(NC(=O)[C@H](C)NC(=O)C2CCN(C(=O)[C@@H](NC(=O)OC(C)(C)C)C(C)C)CC2)cc1 ?
RGS4 block: inactive; MrgX1 allo act: inactive; MrgX1 agonist: inactive; RGS4 pot: inactive; MrgX1 antagonist: inactive

What do the screens show for `Cc1ccc(C(C[N+](=O)[O-])c2c(-c3ccccc3O)[nH][nH]c2=O)cc1` (stereo unspecified)?
RGS4 block: 6.31*; MrgX1 allo act: inactive; MrgX1 agonist: inactive; RGS4 pot: inactive; MrgX1 antagonist: inactive; RGS4 block valid: 33.5%*; RGS4 uninduced: 68.5%*; M3R basal Ca ctr: 21.5%*

Results for CCn1cc([N+](=O)[O-])c(C(=O)N2N=C(c3ccc(O)c(OC)c3)CC2c2ccccc2O)n1 (stereo unspecified) ?
RGS4 block: inactive; MrgX1 allo act: inactive; MrgX1 agonist: inactive; RGS4 pot: inactive; MrgX1 antagonist: inactive; RGS4 uninduced: inactive; M3R basal Ca ctr: inactive

How did COc1ccc(/C=N/Nc2snc(SC)c2C#N)cc1OC do in these assays?
RGS4 block: inactive; MrgX1 allo act: inactive; MrgX1 agonist: inactive; RGS4 pot: inactive; MrgX1 antagonist: inactive

How did Cc1cc(NC(=O)c2ccc(C#N)cc2)on1 do in these assays?
RGS4 block: inactive; MrgX1 allo act: inactive; MrgX1 agonist: inactive; RGS4 pot: inactive; MrgX1 antagonist: inactive

What do the screens show for `Cc1ccc(Cn2c(=N)n(CC(=O)c3ccccc3)c3ccccc32)cc1`?
RGS4 block: 5.35*; MrgX1 allo act: inactive; MrgX1 agonist: inactive; RGS4 pot: inactive; MrgX1 antagonist: inactive; RGS4 block valid: 24.0%*; RGS4 uninduced: 34.0%*; M3R basal Ca ctr: 31.0%*

What do the screens show for `CC1(C)CC(=O)C(=Cc2cn(-c3ccccc3)nc2-c2ccc(Cl)cc2)C(=O)C1`?
RGS4 block: inactive; MrgX1 allo act: inactive; MrgX1 agonist: inactive; RGS4 pot: inactive; MrgX1 antagonist: inactive; RGS4 block valid: inactive; RGS4 uninduced: inactive; M3R basal Ca ctr: inactive

What do the screens show for `CN1C(=O)S/C(=C\c2ccccc2OCc2ccc(C(=O)O)cc2)C1=O`?
RGS4 block: 6.19*; MrgX1 allo act: inactive; MrgX1 agonist: inactive; RGS4 pot: inactive; MrgX1 antagonist: inactive; RGS4 block valid: 13.5%*; RGS4 uninduced: inactive; M3R basal Ca ctr: inactive

What do the screens show for `O=C(N/N=C/c1ccc(O)cc1)NC12CC3CC(CC(C3)C1)C2`?
RGS4 block: 5.22*; MrgX1 allo act: inactive; MrgX1 agonist: inactive; RGS4 pot: inactive; MrgX1 antagonist: inactive; RGS4 block valid: 20.5%*; RGS4 uninduced: 58.0%*; M3R basal Ca ctr: 11.0%*

How did Cc1ccc(Sc2c([N+](=O)[O-])ncn2C)cc1 do in these assays?
RGS4 block: inactive; MrgX1 allo act: inactive; MrgX1 agonist: inactive; RGS4 pot: inactive; MrgX1 antagonist: inactive

What do the screens show for `COCc1ccc(C(=O)N2CCCC(Nc3ccc4c(c3)OCCO4)C2)o1` (stereo unspecified)?
RGS4 block: inactive; MrgX1 allo act: inactive; MrgX1 agonist: inactive; RGS4 pot: inactive; MrgX1 antagonist: inactive

How did COc1cc(/C=C2\CC/C(=C\c3cc(OC)c(OC)c(OC)c3)C2=O)cc(OC)c1OC do in these assays?
RGS4 block: inactive; MrgX1 allo act: inactive; MrgX1 agonist: inactive; RGS4 pot: inactive; MrgX1 antagonist: inactive

How did Cc1nc2c(=O)n(C)c(=O)n(C)c2nc1Cl do in these assays?
RGS4 block: 11.9*; MrgX1 allo act: inactive; MrgX1 agonist: inactive; RGS4 pot: inactive; MrgX1 antagonist: inactive; RGS4 block valid: 36.5%*; RGS4 uninduced: inactive; M3R basal Ca ctr: inactive

Results for COc1ccc(C)cc1NC(=O)CCS(=O)(=O)c1ccc2c(c1)oc(=O)n2C ?
RGS4 block: inactive; MrgX1 allo act: inactive; MrgX1 agonist: inactive; RGS4 pot: inactive; MrgX1 antagonist: inactive

Results for C=CC[N+]1(CC#Cc2ccccc2)CCCC1 ?
RGS4 block: inactive; MrgX1 allo act: inactive; MrgX1 agonist: inactive; RGS4 pot: inactive; MrgX1 antagonist: inactive

How did COc1ccc(C(=O)N/C(=C\c2ccccc2)C(=O)NCc2cccnc2)cc1 do in these assays?
RGS4 block: inactive; MrgX1 allo act: inactive; MrgX1 agonist: inactive; RGS4 pot: inactive; MrgX1 antagonist: inactive; RGS4 block valid: inactive; RGS4 uninduced: inactive; M3R basal Ca ctr: inactive
